These results are taken from ChEMBL document CHEMBL1143133, “Discovery of a dopamine D4 selective PET ligand candidate taking advantage of a click chemistry based REM linker” (Bioorg Med Chem Lett, 2008).

Data set [1] concerns the target T1, D(3) dopamine receptor (Homo sapiens, UniProt P35462). Briefly: Displacement of [3H]spiperone from human cloned dopamine D3 receptor at 100 uM.
The target in data set [2] is T2, D(4) dopamine receptor (Homo sapiens) (UniProt P21917).
T2 sequence (whole entry): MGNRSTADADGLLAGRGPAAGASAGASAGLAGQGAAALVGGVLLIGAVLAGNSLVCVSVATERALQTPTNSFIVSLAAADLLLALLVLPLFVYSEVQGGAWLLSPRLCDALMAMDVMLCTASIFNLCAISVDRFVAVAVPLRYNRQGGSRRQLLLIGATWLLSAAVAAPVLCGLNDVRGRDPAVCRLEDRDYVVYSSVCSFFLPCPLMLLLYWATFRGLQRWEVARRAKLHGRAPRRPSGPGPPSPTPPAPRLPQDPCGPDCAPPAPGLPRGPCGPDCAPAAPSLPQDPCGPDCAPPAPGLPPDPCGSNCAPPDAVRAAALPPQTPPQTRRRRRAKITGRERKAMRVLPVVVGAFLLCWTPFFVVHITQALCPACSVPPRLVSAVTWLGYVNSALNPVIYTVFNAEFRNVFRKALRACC
Description: Displacement of [3H]spiperone from human cloned dopamine D4 receptor at 100 uM. In general terms: In a radioligand displacement assay an active substance lowers the binding of a labelled ligand.

Data set [3] deals with T3, D(2) dopamine receptor (Homo sapiens, UniProt P14416). Briefly: Displacement of [3H][…] from human cloned dopamine D2 long receptor at 100 uM.
Data set [4] concerns the target T1, D(3) dopamine receptor. Description: Binding affinity to human D3 receptor. Summed up: (§1)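 Competition radioligand binding at human dopamine receptors: displacement of [³H]spiperone from D2long, D3 and D4.4, screened with test compound at 10 μM, 100 nM and 1 nM. Ki values in nM are means of 2–4 experiments, each run in triplicate.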
Data set [5] is described as follows: Binding affinity to pig cortical membrane 5HT1A receptor. Also on record: species or system Sus scrofa. Summed up:
(§2)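 Porcine cortical membranes with selective radioligands: [³H]8-OH-DPAT or [³H][…] for 5-HT1A, [³H]ketanserin for 5-HT2, and [³H]prazosin for α1. Ki (nM) is the mean of 2–4 experiments, each in triplicate.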

A further data set addresses T4, D(4) dopamine receptor (Homo sapiens, UniProt P21917).
T4 sequence (P21917 whole entry): T2 sequence (whole entry)
Description: Binding affinity to human dopamine D4.4 receptor. Summed up:
as §1

Data set [6] has as its target T3, D(2) dopamine receptor. Briefly: Binding affinity to human dopamine D2 long receptor. Summed up:
as §1

Data set [7] is described as follows: Displacement of [3H]prazosin from pig cortical membrane adrenergic alpha-1 receptor. Also on record: species or system Sus scrofa. Summed up:
as §2

In data set [8] the target is 5-hydroxytryptamine receptor 2A (Sus scrofa, UniProt P50129). Description: Displacement of [3H]ketanserin from pig cortical membrane 5HT2 receptor. Summed up:
as §2

The target of another data set is D(1A) dopamine receptor (Sus scrofa, UniProt P50130). Description: Binding affinity to pig cortical membrane dopamine D1 receptor. The method, boiled down:
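Porcine D1 receptor binding: displacement of [³H]SCH23390, screened with test compound at 10 μM, 100 nM and 1 nM. Ki (nM) is the mean of 2–4 experiments, each in triplicate.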

Data set [9] can be described thus: Distribution coefficient, log D at pH 7.4. It counts as physicochemical. To be noted: octanol/water. The method, boiled down:
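Lipophilicity determined on the ¹⁸F-labelled radioligand as logD at pH 7.4, n = 6.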

Data set [10] is described as follows: Stability in human serum at 90 mins. The class given is ADME, cell-free. To be noted: read-out: Stability. The method, boiled down: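 The ¹⁸F-labelled radioligand was incubated in human serum for 90 min, and intact tracer was quantified by radio-HPLC.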
The species named for the next data set is Homo sapiens. Description: Selectivity for human dopamine D4 receptor over human dopamine D2 receptor.
Data set [11] addresses Dopamine receptors; D3 & D4 (Homo sapiens) (UniProt P35462+P21917). Briefly: Selectivity for human dopamine D4 receptor over human dopamine D3 receptor.

Sequence of D(1A) dopamine receptor (P50130 whole entry): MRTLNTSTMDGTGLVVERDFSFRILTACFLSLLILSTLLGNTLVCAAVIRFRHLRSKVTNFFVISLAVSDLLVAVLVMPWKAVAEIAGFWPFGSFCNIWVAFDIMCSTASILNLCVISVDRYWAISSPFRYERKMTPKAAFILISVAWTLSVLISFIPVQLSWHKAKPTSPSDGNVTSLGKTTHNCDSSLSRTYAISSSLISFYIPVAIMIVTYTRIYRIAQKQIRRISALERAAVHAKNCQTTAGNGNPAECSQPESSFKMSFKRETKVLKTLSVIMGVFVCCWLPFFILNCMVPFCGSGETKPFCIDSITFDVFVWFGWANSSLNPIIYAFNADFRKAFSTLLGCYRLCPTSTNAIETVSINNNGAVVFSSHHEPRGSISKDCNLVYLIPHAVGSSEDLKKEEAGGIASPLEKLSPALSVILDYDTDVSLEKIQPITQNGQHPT
T3 sequence (P14416 whole entry): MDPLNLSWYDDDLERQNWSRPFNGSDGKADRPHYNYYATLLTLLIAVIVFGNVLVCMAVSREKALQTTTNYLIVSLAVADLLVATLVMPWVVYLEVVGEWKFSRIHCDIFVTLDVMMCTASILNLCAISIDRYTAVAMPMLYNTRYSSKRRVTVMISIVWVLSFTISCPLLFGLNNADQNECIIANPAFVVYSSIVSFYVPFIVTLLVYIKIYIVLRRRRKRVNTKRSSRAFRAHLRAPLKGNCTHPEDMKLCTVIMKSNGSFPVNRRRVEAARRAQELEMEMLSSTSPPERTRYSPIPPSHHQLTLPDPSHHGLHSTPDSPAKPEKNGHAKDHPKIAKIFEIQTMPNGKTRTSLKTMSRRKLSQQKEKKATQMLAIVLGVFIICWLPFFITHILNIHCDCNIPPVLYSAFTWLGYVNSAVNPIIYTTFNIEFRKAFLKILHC
Sequence of 5-hydroxytryptamine receptor 2A (P50129 whole entry): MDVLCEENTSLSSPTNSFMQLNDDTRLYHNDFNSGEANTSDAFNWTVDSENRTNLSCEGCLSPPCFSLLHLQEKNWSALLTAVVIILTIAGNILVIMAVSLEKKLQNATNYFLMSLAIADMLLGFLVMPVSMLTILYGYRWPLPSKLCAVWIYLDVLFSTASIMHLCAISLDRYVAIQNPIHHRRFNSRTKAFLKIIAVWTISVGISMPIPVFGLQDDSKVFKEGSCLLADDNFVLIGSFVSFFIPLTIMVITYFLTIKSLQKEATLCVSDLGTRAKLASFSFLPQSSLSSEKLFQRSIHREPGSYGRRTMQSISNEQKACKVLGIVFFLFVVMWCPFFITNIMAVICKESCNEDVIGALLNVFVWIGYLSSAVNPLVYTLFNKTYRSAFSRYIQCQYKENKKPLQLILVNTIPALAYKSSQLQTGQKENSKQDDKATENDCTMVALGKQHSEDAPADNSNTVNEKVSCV
T1 sequence (P35462 whole entry): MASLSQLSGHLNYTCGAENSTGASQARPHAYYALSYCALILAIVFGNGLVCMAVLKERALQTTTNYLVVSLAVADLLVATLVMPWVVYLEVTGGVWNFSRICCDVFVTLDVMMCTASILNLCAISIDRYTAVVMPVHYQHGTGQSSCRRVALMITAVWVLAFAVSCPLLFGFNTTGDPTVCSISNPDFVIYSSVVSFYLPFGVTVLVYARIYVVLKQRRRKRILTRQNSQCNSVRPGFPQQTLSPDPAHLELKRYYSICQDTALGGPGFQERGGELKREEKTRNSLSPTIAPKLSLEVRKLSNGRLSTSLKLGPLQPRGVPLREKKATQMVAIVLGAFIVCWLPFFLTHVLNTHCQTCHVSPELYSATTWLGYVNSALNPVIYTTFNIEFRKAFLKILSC
Sequence of Dopamine receptors; D3 & D4 (Homo sapiens) (P35462 whole entry, looked up, one chain of several): as the sequence (P35462 whole entry) above

`COc1cccc(N2CCN(Cc3ccccc3Br)CC2)c1`: the results for the Activity (at D(3) dopamine receptor [1]; in [2]; at D(2) dopamine receptor [3]) were -0%, 4% and 2%, respectively.

On to `COc1cccc(CN2CCN(c3ccccc3Cl)CC2)c1`, for which the Activity at D(3) dopamine receptor [1] stood at 13%; in data set [2], 55%; on D(2) dopamine receptor [3], 4%.

`N#Cc1ccc(CN2CCN(c3ccccc3Cl)CC2)cc1`: the Activity on D(3) dopamine receptor [1] was 2%; in [2], 73%; at D(2) dopamine receptor [3], 2%.

For `COc1ccccc1N1CCN(Cc2ccccc2Br)CC1`, the Activity at D(3) dopamine receptor [1] was determined as 21%; in data set [2], 44%; at D(2) dopamine receptor [3], 9%.

As to `Cc1ccc(N2CCN(Cc3ccccc3Br)CC2)cc1`, the Activity at D(3) dopamine receptor [1] came to 16%; in data set [2], 7%; at D(2) dopamine receptor [3], 6%.

`N#Cc1ccc(CN2CCN(c3ccc(Cl)c(Cl)c3)CC2)cc1`: the Activity on D(3) dopamine receptor [1] is -0%; in data set [2], 91%; on D(2) dopamine receptor [3], -0%.

`Fc1ccc(N2CCN(Cc3ccccc3Br)CC2)cc1`: the Activity at D(3) dopamine receptor [1] came to 1%; in [2], 4%; on D(2) dopamine receptor [3], 1%.

Take `COc1cccc(CN2CCN(c3ccc(C)cc3)CC2)c1`: the Activity on D(3) dopamine receptor [1] was 39%; in data set [2], 45%; at D(2) dopamine receptor [3], 6%.

`COc1cccc(CN2CCN(c3ccc(F)cc3)CC2)c1`: the values for the Activity (on D(3) dopamine receptor [1]; in data set [2]; on D(2) dopamine receptor [3]) were -0%, 18% and 2%, respectively.

Regarding `COc1cccc(CN2CCN(c3ccc(Cl)c(Cl)c3)CC2)c1`, the Activity at D(3) dopamine receptor [1] was found to be 2%; in data set [2], 92%; on D(2) dopamine receptor [3] it was 9%.

With `FCCOc1ccc(CN2CCN(c3ccc(Cl)cc3)CC2)cc1`, the Ki came out at 1.1 µM at D(3) dopamine receptor [4]; 5.2 µM in data set [5]; 0.05 µM on D(4) dopamine receptor; 1.1 µM at D(2) dopamine receptor [6]; 0.16 µM in data set [7]; 1.8 µM in [8]. The same compound gave a Ki on D(1A) dopamine receptor of 1.4 µM.

Turning to `FCCOc1cccc(CN2CCN(c3ccc(Cl)cc3)CC2)c1`, the Ki came out at 1.1 µM at D(3) dopamine receptor [4]; 3.3 µM in data set [5]; 0.082 µM at D(4) dopamine receptor; 0.59 µM at D(2) dopamine receptor [6]; 0.19 µM in [7]; 0.98 µM in data set [8]. The compound also displayed a Ki on D(1A) dopamine receptor of 5.1 µM.

As to `COc1ccccc1N1CCN(Cc2ccc(C#N)cc2)CC1`, the Activity at D(3) dopamine receptor [1] amounted to 5%; in data set [2] it was 82%; on D(2) dopamine receptor [3], 4%.

Take `COc1ccccc1N1CCN(Cc2cccc(OCCF)c2)CC1`: the Ki at D(3) dopamine receptor [4] was found to be 0.27 µM; in [5], 0.032 µM; on D(4) dopamine receptor, 0.0016 µM; at D(2) dopamine receptor [6] it was 0.057 µM; in data set [7] it was 0.036 µM; in data set [8] it was 1.9 µM. In addition, on D(1A) dopamine receptor, the Ki came to 5.2 µM.

Consider `COc1cc(CN2CCN(c3ccccc3OC)CC2)c(OCCF)cc1OC`, for which the Ki is 0.33 µM at D(3) dopamine receptor [4]; 0.1 µM in data set [5]; 0.0013 µM at D(4) dopamine receptor; 0.094 µM on D(2) dopamine receptor [6]; 0.013 µM in data set [7]; 0.28 µM in data set [8]. At D(1A) dopamine receptor, this compound gave a Ki of 6.8 µM.

As for `COc1cccc(CN2CCN(c3cccc(OC)c3)CC2)c1`, the Activity is 9% at D(3) dopamine receptor [1], 46% in data set [2] and -0% at D(2) dopamine receptor [3].

`COc1cc(CN2CCN(c3ccc(Cl)cc3)CC2)c(OCC[18F])cc1OC` yielded a logD in data set [9] of 2.8. In data set [10], the remaining at 1.5 h is greater than 95%.

`COc1cc(CN2CCN(c3ccccc3OC)CC2)ccc1OCCF`: the Ki on D(3) dopamine receptor [4] is 1.1 µM; in [5] it was 0.1 µM; at D(4) dopamine receptor, 0.0018 µM; at D(2) dopamine receptor [6] it was 0.31 µM; in data set [7], 0.021 µM; in data set [8], 2.1 µM. This compound had a Ki at D(1A) dopamine receptor of 5.4 µM.

Take `Clc1ccc(N2CCN(Cc3ccccc3Br)CC2)cc1Cl`: the Activity is 14% on D(3) dopamine receptor [1], -0% in data set [2] and 10% at D(2) dopamine receptor [3].

For the compound `COc1cccc(CN2CCN(c3ccccc3OC)CC2)c1`, the figures for the Activity (on D(3) dopamine receptor [1]; in data set [2]; on D(2) dopamine receptor [3]) were 39%, 26% and 6%, respectively.

Take `N#Cc1ccc(CN2CCN(c3ccc(F)cc3)CC2)cc1`: the figures for the Activity (at D(3) dopamine receptor [1]; in data set [2]; at D(2) dopamine receptor [3]) were 15%, 47% and -0%, respectively.

Take `COc1cc(CN2CCN(c3ccc(Cl)cc3)CC2)ccc1OCCF`: the Ki at D(3) dopamine receptor [4] was 4.9 µM; in data set [5], 18 µM; on D(4) dopamine receptor, 0.012 µM; on D(2) dopamine receptor [6], 21 µM; in [7], 0.018 µM; in data set [8], 0.85 µM. Moreover, the Ki on D(1A) dopamine receptor worked out at 5.7 µM. The Ratio Ki in the data set filed under Homo sapiens amounted to 1750.

In the case of `Clc1ccccc1N1CCN(Cc2ccccc2Br)CC1`, the Activity at D(3) dopamine receptor [1] was 4%; in [2], 9%; on D(2) dopamine receptor [3], -0%.

On to `COc1ccccc1N1CCN(Cc2ccc(OCCF)cc2)CC1`, for which the Ki on D(3) dopamine receptor [4] came to 0.077 µM; on D(4) dopamine receptor, 0.0037 µM; at D(2) dopamine receptor [6], 0.12 µM; in [7], 0.047 µM; in [8], 5.4 µM; at D(1A) dopamine receptor, 3.4 µM.

For the compound `COc1cccc(N2CCN(Cc3ccc(C#N)cc3)CC2)c1`, the results for the Activity (on D(3) dopamine receptor [1]; in data set [2]; on D(2) dopamine receptor [3]) were 6%, 69% and 2%, respectively.

For `Clc1ccc(N2CCN(Cc3cc4ccccn4n3)CC2)cc1`, the Ki in data set [5] is 1.7 µM; in data set [7] it was 0.27 µM; in data set [8], 0.9 µM; at D(1A) dopamine receptor, 5.5 µM.

As to `Cc1ccc(N2CCN(Cc3ccc(C#N)cc3)CC2)cc1`, the Activity at D(3) dopamine receptor [1] was 4%; in data set [2], 59%; on D(2) dopamine receptor [3], -0%.

For the compound `COc1cc(CN2CCN(c3ccc(Cl)cc3)CC2)c(OCCF)cc1OC`, the Ki was determined as 3.9 µM on D(3) dopamine receptor [4]; 2.8 µM in data set [5]; 0.0017 µM at D(4) dopamine receptor; 0.76 µM on D(2) dopamine receptor [6]; 0.0044 µM in data set [7]; 0.1 µM in data set [8]. This compound had a Ki on D(1A) dopamine receptor of 3.5 µM. The values for the Ratio Ki (in data set [11]; in the data set filed under Homo sapiens) were 2300 and 450, respectively.

As usually defined, the Ki is a dissociation constant, usually derived from enzyme kinetics or from competition with a known ligand. High values mean lower affinity, low ones higher affinity. A word on the logD: it is the decadic logarithm of the distribution of all forms, ionised or not, between an organic phase and buffer at a given pH.
